Measurements: ChEMBL document CHEMBL1139303, “One-pot synthesis of 5-phenylimino, 5-thieno or 5-oxo-1,2,3-dithiazoles and evaluation of their antimicrobial and antitumor activity” (2009)
Values after ≈ are worked out from the molar mass of the structure shown. Active and inactive are the calls of the source. The rule behind the calls is not given here.

Columns and labels:
[1] = system: Candida albicans; assay: Ratio of MFC to MIC against Candida albicans ATCC 10231; type: functional
How it was run: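 C. albicans ATCC10231 was pre-grown on yeast extract peptone dextrose agar for 24 h at 30 °C. MIC and MFC were determined by broth macro-dilution, with compounds dissolved in DMSO at no more than 2.13% solvent in the liquid culture. Each endpoint was measured in triplicate, and the MFC was divided by the MIC to give the ratio.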

[2] = system: Nakaseomyces glabratus; assay: Antifungal activity against Candida glabrata DSM6425 after 24 hrs by broth macrodilution method; type: functional; details: DSM6425, 24 h
How it was run: (§1)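 Yeasts pre-grown on yeast extract peptone dextrose medium, 30 °C, 24 h. MIC and MFC by macro-dilution broth method; compounds in DMSO, max 2.13% solvent in cultures. Amphotericin B and fluconazole as references. MFC/MIC ratio computed; ≥4 taken as fungistatic. Triplicate.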

[3] = system: Candida albicans; assay: Antifungal activity against Candida albicans ATCC 10231 after 24 hrs by broth macrodilution method; type: functional; details: ATCC 10231, 24 h; how it was run: as §1
[4] = system: Candida tropicalis; assay: Ratio of MFC to MIC against Candida tropicalis DSM 1346; type: functional; how it was run: as §1
[5] = system: Nakaseomyces glabratus; assay: Ratio of MFC to MIC against Candida glabrata DSM6425; type: functional; how it was run: as §1
[6] = system: Candida tropicalis; assay: Antifungal activity against Candida tropicalis DSM 1346 after 24 hrs by broth macrodilution method; type: functional; details: DSM 1346, 24 h; how it was run: as §1
[7] = system: Klebsiella pneumoniae; assay: Antibacterial activity against Klebsiella pneumoniae CIP 53153 at 50 ug after 24 hrs by agar diffusion method; type: functional, organism-based
How it was run: (§2)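 Bacteria pre-grown 24 h on nutritive agar (tryptone soy agar for E. faecalis, L. inocua) at 37 °C (30 °C for E. faecalis, L. inocua, B. cereus). Agar well diffusion with 50 µg compound in 80% DMSO; 80% DMSO alone as control. Inhibition zone diameter averaged from triplicate, scored 6-9, 9-12, >12 mm.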

[8] = system: Staphylococcus aureus; assay: Antibacterial activity against Staphylococcus aureus ATCC 25923 after 24 hrs by broth macrodilution method; type: functional; details: ATCC 25923, 24 h
How it was run: (§3)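 Bacteria pre-grown 24 h on nutritive agar (tryptone soy agar for E. faecalis, L. inocua) at 37 °C (30 °C for E. faecalis, L. inocua, B. cereus). MIC and MBC determined by macro-dilution broth method; MBC = lowest concentration killing 99.99% of inoculum. Compounds in DMSO, max 2.13% solvent in cultures. Triplicate.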

[9] = system: Bacillus cereus; assay: Antibacterial activity against Bacillus cereus at 50 ug after 24 hrs by agar diffusion method; type: functional; details: read-out: IZ; how it was run: as §2
[10] = system: Enterococcus faecalis; assay: Antibacterial activity against Enterococcus faecalis CIP 103214 at 50 ug after 24 hrs by agar diffusion method; type: functional; details: for zone of inhibition at 50 µg/disc: CIP 103214, 24 h, read-out: IZ; how it was run: as §2
[11] = system: Nakaseomyces glabratus; assay: Antifungal activity against Candida glabrata DSM6425 at 50 ug after 24 hrs by agar diffusion method; type: functional; details: DSM6425, 24 h, read-out: IZ
How it was run: (§4)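 Yeasts grown on yeast extract peptone dextrose medium at 30 °C for 24 h, then agar well diffusion with 50 µg compound in 80% DMSO; 80% DMSO alone as control. Averaged inhibition zone diameter from triplicate, scored 6-9, 9-12 or >12 mm.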

[12] = system: Listeria innocua; assay: Antibacterial activity against Listeria innocua at 50 ug after 24 hrs by agar diffusion method; type: functional; details: for zone of inhibition at 50 µg/disc: read-out: IZ; how it was run: as §2
[13] = system: Staphylococcus aureus; assay: Antibacterial activity against Staphylococcus aureus ATCC 25923 at 50 ug after 24 hrs by agar diffusion method; type: functional; details: for zone of inhibition at 50 µg/disc: Staphylococcus aureus, ATCC 25923, 24 h, read-out: IZ; how it was run: as §2
[14] = system: Candida albicans; assay: Antifungal activity against Candida albicans ATCC 10231 at 50 ug after 24 hrs by agar diffusion method; type: functional; details: ATCC 10231, 24 h, read-out: IZ; how it was run: as §4
[15] = system: Bacillus cereus; assay: Antibacterial activity against Bacillus cereus after 24 hrs by broth macrodilution method; type: functional; how it was run: as §3
[16] = system: Candida tropicalis; assay: Antifungal activity against Candida tropicalis DSM 1346 at 50 ug after 24 hrs by agar diffusion method; type: functional; details: DSM 1346, 24 h, read-out: IZ; how it was run: as §4
[17] = system: MCF7; assay: Antiproliferative activity against human MCF7 cells after 72 hrs by MTT assay; type: functional; details: MCF7, 72 h
How it was run: (§5)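 5000 cells per well added to pre-equilibrated medium at 37 °C; compounds from 10^-3 M DMSO stocks, final 10^-5 M. After 72 h, MTT (5 g/L) for 4 h, formazan dissolved in DMSO, OD 550 nm. % growth inhibition vs 1% DMSO medium (0%) and 10% SDS lysis (100%); mean ± SEM, 24 measures, three independent experiments.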

[18] = system: Pseudomonas aeruginosa; assay: Antibacterial activity against Pseudomonas aeruginosa ATCC 27853 at 50 ug after 24 hrs by agar diffusion method; type: functional, organism-based; how it was run: as §2
[19] = system: Pichia kudriavzevii; assay: Antifungal activity against Issatchenkia orientalis DSM6128 at 50 ug after 24 hrs by agar diffusion method; type: functional, organism-based; how it was run: as §4
[20] = system: MDA-MB-231; assay: Antiproliferative activity against human MDA-MB-231 cells after 72 hrs by MTT assay; type: functional; details: MDA-MB-231, 72 h; how it was run: as §5
[21] = system: Escherichia coli; assay: Antibacterial activity against Escherichia coli ATCC 25922 at 50 ug after 24 hrs by agar diffusion method; type: functional; details: for zone of inhibition at 50 µg/disc: ATCC 25922, 24 h, read-out: IZ; how it was run: as §2
[22] = system: MDA-MB-231; assay: Antiproliferative activity against human MDA-MB-231 cells at 10 uM after 72 hrs by MTT assay; type: functional; details: MDA-MB-231, 72 h; how it was run: as §5
[23] = system: Enterococcus faecalis; assay: Antibacterial activity against Enterococcus faecalis CIP 103214 after 24 hrs by broth macrodilution method; type: functional; details: CIP 103214, 24 h; how it was run: as §3
[24] = system: Listeria innocua; assay: Antibacterial activity against Listeria innocua after 24 hrs by broth macrodilution method; type: functional; how it was run: as §3
[25] = system: Escherichia coli; assay: Antibacterial activity against Escherichia coli ATCC 25922 after 24 hrs by broth macrodilution method; type: functional; details: ATCC 25922, 24 h; how it was run: as §3

| Compound | MFC [2] | MIC [2] | MFC [3] | MIC [3] | Ratio [4] | Ratio [5] | MFC [6] | MIC [6] | Activity [7] | MBC [8] | MIC [8] | zone of inhibition at 50 µg/disc [9] | zone of inhibition at 50 µg/disc [11] | zone of inhibition at 50 µg/disc [14] | MBC [15] | MIC [15] | zone of inhibition at 50 µg/disc [16] | GI50 [17] | Activity [18] | Activity [19] | also measured |
| --- | --- | --- | --- | --- | --- | --- | --- | --- | --- | --- | --- | --- | --- | --- | --- | --- | --- | --- | --- | --- | --- |
| OC(Cn1cncn1)(Cn1cncn1)c1ccc(F)cc1F [FLUCONAZOLE] | > 128 µg/mL | 4 µg/mL (≈ 13.1 µM) | > 128 µg/mL | 2 µg/mL (≈ 6.53 µM) | >32 | >32 | > 128 µg/mL | 4 µg/mL (≈ 13.1 µM) |  |  |  |  |  |  |  |  |  |  |  |  | Ratio [1]: >64 |
| CCOC(=O)c1nss/c1=N\c1ccccc1 | 48 µg/mL (≈ 180 µM) | 32 µg/mL (≈ 120 µM) | > 48 µg/mL | 48 µg/mL (≈ 180 µM) |  | 1.5 | > 48 µg/mL | 32 µg/mL (≈ 120 µM) | inactive | > 48 µg/mL | 48 µg/mL (≈ 180 µM) | 6 mm | 9 mm | > 12 mm | > 48 µg/mL | 48 µg/mL (≈ 180 µM) | 9 mm | > 10 µM | inactive | inactive | Activity [10]: inactive; Activity [12]: inactive; zone of inhibition at 50 µg/disc [13]: 6 mm; GI50 [20]: > 10 µM; Activity [21]: inactive; inhibition at 10 µM [22]: 0% |
| S=c1ssnc1-c1ccccn1 | 48 µg/mL (≈ 226 µM) | 8 µg/mL (≈ 37.7 µM) | > 48 µg/mL | 32 µg/mL (≈ 151 µM) | 1.5 | 6 | 48 µg/mL (≈ 226 µM) | 32 µg/mL (≈ 151 µM) | inactive | > 48 µg/mL | 48 µg/mL (≈ 226 µM) | 9 mm | 9 mm | > 12 mm | > 48 µg/mL | > 48 µg/mL | 9 mm | > 10 µM | inactive | inactive | MBC [23]: > 48 µg/mL; MIC [23]: 48 µg/mL (≈ 226 µM); MBC [24]: > 48 µg/mL; MIC [24]: 16 µg/mL (≈ 75.4 µM); zone of inhibition at 50 µg/disc [10]: > 12 mm; MBC [25]: > 48 µg/mL; MIC [25]: > 48 µg/mL; zone of inhibition at 50 µg/disc [12]: 9 mm; zone of inhibition at 50 µg/disc [13]: 12 mm; GI50 [20]: > 10 µM; zone of inhibition at 50 µg/disc [21]: 6 mm; inhibition at 10 µM [22]: 0% |
| CCOC(=O)c1nssc1=S | 48 µg/mL (≈ 232 µM) | 32 µg/mL (≈ 154 µM) | > 48 µg/mL | 48 µg/mL (≈ 232 µM) |  | 1.5 | > 48 µg/mL | 48 µg/mL (≈ 232 µM) | inactive | > 48 µg/mL | 48 µg/mL (≈ 232 µM) | 9 mm | 6 mm | > 12 mm | > 48 µg/mL | > 48 µg/mL | 6 mm | > 10 µM | inactive | inactive | MBC [23]: > 48 µg/mL; MIC [23]: > 48 µg/mL; MBC [24]: > 48 µg/mL; MIC [24]: 32 µg/mL (≈ 154 µM); zone of inhibition at 50 µg/disc [10]: 9 mm; MBC [25]: > 48 µg/mL; MIC [25]: > 48 µg/mL; zone of inhibition at 50 µg/disc [12]: 6 mm; Activity [13]: 12 mm; GI50 [20]: > 10 µM; zone of inhibition at 50 µg/disc [21]: 9 mm; inhibition at 10 µM [22]: 0% |
| C[C@@H]1[C@H](O)[C@@H](C)/C=C/C=C/C=C/C=C/C=C/C=C/C=C/[C@H](O[C@@H]2O[C@H](C)[C@@H](O)[C@H](N)[C@@H]2O)C[C@@H]2O[C@](O)(C[C@@H](O)C[C@@H](O)[C@H](O)CC[C@@H](O)C[C@@H](O)CC(=O)O[C@H]1C)C[C@H](O)[C@H]2C(=O)O [AMPHOTERICIN B] | 2 µg/mL (≈ 2.16 µM) | 2 µg/mL (≈ 2.16 µM) | 0.5 µg/mL (≈ 0.541 µM) | 0.25 µg/mL (≈ 0.271 µM) | 2 | 2 | 2 µg/mL (≈ 2.16 µM) | 1 µg/mL (≈ 1.08 µM) |  |  |  |  |  |  |  |  |  |  |  |  | Ratio [1]: 2 |
